One series concerns the target Coagulation factor X (Homo sapiens, UniProt P00742). The experiment in a line: Inhibitory activity against serine protease Coagulation factor X. Put shortly: (§1)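 Inhibition constants (Ki) for each serine protease are the average of at least two determinations, with assay variation of ±10%.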
Another series addresses Plasma kallikrein (Homo sapiens, UniProt P03952). In words: Inhibitory activity against serine protease plasma kallikrein. Put shortly: as §1
The target in a further series is Plasminogen (Homo sapiens, UniProt P00747). In words: Inhibitory activity against serine protease plasmin.
Chain of Plasminogen (P00747 97-580 limits assumed): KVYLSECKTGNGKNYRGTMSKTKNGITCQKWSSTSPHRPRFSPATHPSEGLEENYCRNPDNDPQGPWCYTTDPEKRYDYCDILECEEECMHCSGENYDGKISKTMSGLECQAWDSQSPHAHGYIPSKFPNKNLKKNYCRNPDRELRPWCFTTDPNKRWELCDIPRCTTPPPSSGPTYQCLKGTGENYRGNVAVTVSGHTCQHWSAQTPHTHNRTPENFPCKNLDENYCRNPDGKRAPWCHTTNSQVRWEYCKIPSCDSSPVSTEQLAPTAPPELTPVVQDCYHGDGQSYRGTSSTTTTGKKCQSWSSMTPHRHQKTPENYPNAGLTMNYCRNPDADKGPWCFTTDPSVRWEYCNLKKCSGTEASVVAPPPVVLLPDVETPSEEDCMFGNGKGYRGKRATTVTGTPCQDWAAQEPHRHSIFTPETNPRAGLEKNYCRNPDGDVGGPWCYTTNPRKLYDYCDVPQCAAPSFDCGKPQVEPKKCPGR
Chain of Plasminogen (P00747 581-810 limits assumed): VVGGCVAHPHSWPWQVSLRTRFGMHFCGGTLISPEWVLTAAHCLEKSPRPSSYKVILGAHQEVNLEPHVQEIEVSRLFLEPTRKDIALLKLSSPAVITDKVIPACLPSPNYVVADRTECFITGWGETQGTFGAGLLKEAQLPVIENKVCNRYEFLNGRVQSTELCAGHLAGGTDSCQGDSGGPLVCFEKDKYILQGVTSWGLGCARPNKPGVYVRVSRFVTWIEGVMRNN
Another series deals with Prothrombin (Homo sapiens, UniProt P00734). The experiment in a line: Inhibition of Thrombin.
For a further series, the target named is Serine protease 1 (Homo sapiens, UniProt P07477). The experiment in a line: In vitro inhibition of human trypsin. Put shortly:
as §1

For series [1], the target named is Tissue-type plasminogen activator (Homo sapiens, UniProt P00750). The experiment in a line: Inhibitory activity against serine protease TPA. In a few lines:
as §1

The species entered for series [2] is Rattus norvegicus. In words: Final concentration in rat plasma. It counts as functional, organism-based. In a few lines:
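Rats received an iv infusion at 10 µg/kg/min in saline for 120 min before a FeCl3 vascular insult. Plasma inhibitor level was measured at the end of the experiment.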

Series [3] can be described thus: Oral bioavailability in rat (dose 10 mg/kg). The series is classed as ADME, organism-based. The following applies: in vivo. In a few lines: (§2)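 Rats were given a single oral dose of 10 mg/kg as a suspension in 1% methocel. Oral bioavailability (F, %) was then determined.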
Series [4] is described as follows: Partition coefficient (logP). Conditions: octanol/water. The series is classed as physicochemical.
A short description of series [5]: Concentration of inhibitor in human plasma required to double the activated thromboplastin time. The series is classed as functional.
The nature of series [6]: concentration of compound in human plasma required to double the activated thromboplastin time. It counts as functional.
Series [7] in a line: Antithrombotic activity was assessed from the associated plasma protein binding in Human, determined in a thrombin chromogenic assay. The series is classed as functional.
The species named for series [8] is Rattus norvegicus. The experiment in a line: Antithrombotic activity was assessed from the associated plasma protein binding in rat, determined in a thrombin chromogenic assay. The series is classed as functional.
Series [9] is filed under the species Rattus norvegicus. The experiment in a line: concentration of compound in rat plasma required to double the activated thromboplastin time. The series is classed as functional.
Series [10] in a line: Oral bioavailability in rat (dose 10 mg/kg p.o.). It counts as ADME, organism-based. Conditions: in vivo. In a few lines:
as §2

Series [11] is described as follows: Oral bioavailability (5 mg/kg) was determined in dogs. The series is classed as ADME, organism-based, Canis lupus familiaris. Conditions: dog, in vivo. In a few lines: (§3)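 Dogs were given a single oral dose of 5 mg/kg as a suspension in 1% methocel. Oral bioavailability (F, %) was then determined.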
For series [12], the species on record is Rattus norvegicus. In words: Concentration of inhibitor in rat plasma required to double the activated thromboplastin time. The series is classed as functional.
The species entered for series [13] is Rattus norvegicus. In words: Antithrombotic activity was assessed from the associated plasma protein binding in Rats, determined in a thrombin chromogenic assay. The series is classed as functional.
The nature of series [14]: Area under curve was evaluated after intravenous injection of 1 mg/kg of compound in dogs. The arrangement: dose 1 mg/kg, route intravenous. The series is classed as ADME, organism-based, Canis lupus familiaris. The following applies: dog, in vivo.
Series [15] in a line: Area under curve was evaluated after intravenous injection of 1 mg/kg of compound in rats. It counts as ADME, organism-based. The arrangement: dose 1 mg/kg, route intravenous. The following applies: rat, in vivo.
A short description of series [16]: Clearance from dog plasma after intravenous injection of 1 mg/kg of compound. The arrangement: dose 1 mg/kg, route intravenous. It counts as ADME, organism-based, Canis lupus familiaris.
The nature of series [17]: Clearance from rat plasma after intravenous injection of 1 mg/kg of compound. The arrangement: dose 1 mg/kg, route intravenous. The series is classed as ADME, organism-based.
Series [18] in a line: Oral bioavailability (5 mg/kg, oral) was determined in dogs. The series is classed as ADME, organism-based, Canis lupus familiaris. The following applies: dog, in vivo. In a few lines: as §3
The nature of series [19]: Oral bioavailability in rat after peroral injection of 10 mg/kg of compound. The series is classed as ADME, organism-based. Conditions: in vivo. Put shortly:
as §2

Series [20] in a line: Half-life period after, intravenous injection of 1 mg/kg in dogs. The following applies: dog, in vivo. The series is classed as ADME, organism-based, Canis lupus familiaris. The arrangement: dose 1 mg/kg, route intravenous.
The nature of series [21]: Half-life period after, intravenous injection of 1 mg/kg in rats. The arrangement: dose 1 mg/kg, route intravenous. Conditions: rat, in vivo. It counts as ADME, organism-based.
The nature of series [22]: Half-life period after, peroral injection of 5 mg/kg in dogs. It counts as ADME, organism-based, Canis lupus familiaris. The arrangement: dose 5 mg/kg, route oral. The following applies: dog, in vivo, po.
The species entered for the next series is Homo sapiens. The experiment in a line: concentration of compound in human required to double the activated thromboplastin time. The series is classed as functional.
The species named for series [23] is Rattus norvegicus. In words: concentration of compound in rat required to double the activated thromboplastin time. It counts as functional.
Series [24] can be described thus: Oral bioavailability in dog after peroral injection of 5 mg/kg of compound. The series is classed as ADME, organism-based, Canis lupus familiaris. Conditions: in vivo. Put shortly: as §3

Results on 18 compounds are retold here after ChEMBL document CHEMBL1130225, “Synthesis of a series of potent and orally bioavailable thrombin inhibitors that utilize 3,3-disubstituted propionic acid derivatives in the P3 position” (J Med Chem, 1997).

Molecules are shown by their SMILES. “And” between values parts separate entries of the source, which are not always exact repeats. Equal values may be shown once.

Chain of Plasma kallikrein (P03952 20-390 limits assumed): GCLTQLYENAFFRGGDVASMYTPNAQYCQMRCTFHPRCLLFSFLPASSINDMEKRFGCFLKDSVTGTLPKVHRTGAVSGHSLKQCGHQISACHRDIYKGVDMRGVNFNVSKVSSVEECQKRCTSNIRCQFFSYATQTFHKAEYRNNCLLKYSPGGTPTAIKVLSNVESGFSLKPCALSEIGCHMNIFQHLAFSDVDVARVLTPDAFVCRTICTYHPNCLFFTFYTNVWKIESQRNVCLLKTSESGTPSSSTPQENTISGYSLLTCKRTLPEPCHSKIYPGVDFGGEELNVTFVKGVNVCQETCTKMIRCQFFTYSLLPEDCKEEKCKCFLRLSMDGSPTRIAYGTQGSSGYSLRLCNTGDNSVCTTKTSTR
Chain of Plasma kallikrein (P03952 391-638 limits assumed): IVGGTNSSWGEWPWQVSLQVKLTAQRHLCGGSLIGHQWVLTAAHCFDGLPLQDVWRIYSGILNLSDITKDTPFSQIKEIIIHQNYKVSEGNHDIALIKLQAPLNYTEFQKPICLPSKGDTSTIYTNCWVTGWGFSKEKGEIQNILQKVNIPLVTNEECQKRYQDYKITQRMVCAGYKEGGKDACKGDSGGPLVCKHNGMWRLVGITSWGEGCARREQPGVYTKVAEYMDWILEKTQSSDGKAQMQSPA
Chain of Coagulation factor X (P00742 41-179 limits assumed): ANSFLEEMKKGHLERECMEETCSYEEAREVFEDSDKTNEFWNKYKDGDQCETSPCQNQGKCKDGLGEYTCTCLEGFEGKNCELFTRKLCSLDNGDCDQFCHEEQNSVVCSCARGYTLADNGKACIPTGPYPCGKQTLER
Chain of Coagulation factor X (P00742 235-488 limits assumed): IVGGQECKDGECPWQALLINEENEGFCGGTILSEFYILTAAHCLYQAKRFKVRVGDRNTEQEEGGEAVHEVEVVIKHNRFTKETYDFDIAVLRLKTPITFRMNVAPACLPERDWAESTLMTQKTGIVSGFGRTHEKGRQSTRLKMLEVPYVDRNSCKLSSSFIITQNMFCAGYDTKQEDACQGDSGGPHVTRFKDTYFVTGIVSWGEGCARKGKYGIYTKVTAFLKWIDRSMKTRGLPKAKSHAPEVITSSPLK
Chain of Tissue-type plasminogen activator (P00750 whole entry): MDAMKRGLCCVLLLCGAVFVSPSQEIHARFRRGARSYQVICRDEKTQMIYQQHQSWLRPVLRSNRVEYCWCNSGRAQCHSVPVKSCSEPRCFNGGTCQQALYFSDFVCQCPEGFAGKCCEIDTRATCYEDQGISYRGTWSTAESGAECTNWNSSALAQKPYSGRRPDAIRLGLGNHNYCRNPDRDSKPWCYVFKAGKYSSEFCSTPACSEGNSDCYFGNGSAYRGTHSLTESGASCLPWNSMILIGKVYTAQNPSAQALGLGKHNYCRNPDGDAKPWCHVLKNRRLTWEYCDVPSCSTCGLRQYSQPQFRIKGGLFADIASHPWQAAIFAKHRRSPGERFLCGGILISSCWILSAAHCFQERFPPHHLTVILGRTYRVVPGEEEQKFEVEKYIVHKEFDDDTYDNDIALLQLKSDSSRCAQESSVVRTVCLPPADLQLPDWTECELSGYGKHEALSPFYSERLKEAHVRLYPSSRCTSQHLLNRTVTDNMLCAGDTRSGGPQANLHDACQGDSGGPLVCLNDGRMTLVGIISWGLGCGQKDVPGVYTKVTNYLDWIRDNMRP
Chain of Serine protease 1 (P07477 whole entry): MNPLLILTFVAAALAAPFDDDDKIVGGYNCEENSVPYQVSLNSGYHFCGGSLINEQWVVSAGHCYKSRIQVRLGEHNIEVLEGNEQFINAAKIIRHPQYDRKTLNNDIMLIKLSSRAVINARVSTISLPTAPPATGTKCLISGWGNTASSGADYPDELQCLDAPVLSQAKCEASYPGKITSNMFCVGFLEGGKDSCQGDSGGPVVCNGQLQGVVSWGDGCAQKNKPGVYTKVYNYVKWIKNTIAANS

In the case of `NC1CCC(CNC(=O)[C@@H]2CCCN2C(=O)CC(c2ccccc2)c2ccccn2)CC1` (single isomer, unassigned; diastereomer 1), the Ki was 370 µM at Coagulation factor X; 767 µM at Plasma kallikrein; > 1000 µM at Plasminogen; 0.0018 µM on Prothrombin; 0.89 µM on Serine protease 1; > 1000 µM in series [1].
Regarding `NC1CCC(CNC(=O)[C@@H]2CCCN2C(=O)CC(c2ccccc2)C2CCCCC2)CC1` (single isomer, unassigned; diastereomer 2), the Ki on Prothrombin stood at 0.004 µM; at Serine protease 1, 0.3 µM.
Compound `NC1CCC(CNC(=O)[C@@H]2CCCN2C(=O)CC(c2cccnc2)c2ccc3c(c2)OCO3)CC1` (single isomer, unassigned; diastereomer 2) showed a Concentration in the series filed under Rattus norvegicus [2] of 4000 nM.
Compound `Cl.NC1CCC(CNC(=O)[C@@H]2CCCN2C(=O)CC2c3ccccc3C=Cc3ccccc32)CC1` (some centres not stated) registered a bioavailability in series [3] of 51%. For the same compound, the log partition coefficient (logP) in series [4] was determined as 0.27. The Ki at Coagulation factor X is > 1000 µM; at Plasma kallikrein, 775 µM; at Plasminogen it was 414 µM; on Prothrombin, 0.003 µM; at Serine protease 1, 1.6 µM; in [1], 268 µM.
With `CC1CNc2c(cccc2S(=O)(=O)N[C@@H](CCCNC(=N)N)C(=O)N2CCC(C)C[C@@H]2C(=O)O)C1` (single isomer, unassigned) [ARGATROBAN], the “2x APTT” value in series [5] came to 0.28 µM.
As to `NC1CCC(CNC(=O)[C@@H]2CCCN2C(=O)CC(c2cccnc2)c2ccc3c(c2)OCO3)CC1` (stereo in doubt), the Ki was 0.0047 µM on Prothrombin and 1.9 µM at Serine protease 1.
The like results for `NC1CCC(CNC(=O)[C@@H]2CCCN2C(=O)CC(c2ccccc2)c2cccnc2)CC1` (single isomer, unassigned; diastereomer 1) were, in that order, 0.01 µM and 2.8 µM.
The like results for `NC1CCC(CNC(=O)[C@@H]2CCCN2C(=O)CC(c2ccccc2)c2ccccn2)CC1` (single isomer, unassigned; diastereomer 2) were, in that order, 0.012 µM and 5 µM.
On to `Cl.NC1CCC(CNC(=O)[C@@H]2CCCN2C(=O)CC(C2CCCCC2)C2CCCCC2)CC1` (some centres not stated), for which, in series [4], the lipophilicity (logP) stood at 1.96. Also, the inhibition constant (Ki) at Coagulation factor X was 220 µM; at Plasma kallikrein, 170 µM; on Plasminogen it was 176 µM; on Prothrombin it was 0.014 µM; on Serine protease 1, 2.5 µM; in series [1] it was 84 µM. The “2x APTT” value in series [6] is 7.1 µM; in the series listed under Rattus norvegicus [9], 7.2 µM. Besides, the Activity in series [7] came to 1%; in the series listed under Rattus norvegicus [8] it was 6%. The Concentration in the series listed under Rattus norvegicus [2] is 658 nM. This compound also displayed a bioavailability in [10] of 56%.
In the case of `NC1CCC(CNC(=O)[C@@H]2CCCN2C(=O)CC(c2ccccc2)c2cccnc2)CC1.O=C(O)C(F)(F)F` (single isomer, unassigned; diastereomer 2), the bioavailability in [11] stood at 8%. Besides, the logP in series [4] is -0.64. Further, the Ki at Coagulation factor X is > 1000 µM; on Plasma kallikrein, 476 µM; on Plasminogen it was > 1000 µM; at Prothrombin, 0.0022 µM; on Serine protease 1, 2.2 µM; in [1] it was 746 µM. Moreover, the “2x APTT” value amounted to 0.47 µM in [6] and 0.59 µM in the series filed under Rattus norvegicus [12]. In addition, the Activity in series [7] is 35%; in the series listed under Rattus norvegicus [13], 56%.
With `NC1CCC(CNC(=O)[C@@H]2CCCN2C(=O)CC(c2ccccc2)c2ccncc2)CC1` (single isomer, unassigned; diastereomer 2), the Ki on Coagulation factor X was 400 µM; at Plasma kallikrein, > 1000 µM; on Plasminogen, 744 µM; at Prothrombin it was 0.0034 µM; at Serine protease 1, 2.2 µM; in [1], 436 µM.
As to `NC1CCC(CNC(=O)[C@@H]2CCCN2C(=O)CC(c2cccnc2)c2ccc3c(c2)OCO3)CC1.O=C(O)C(F)(F)F` (single isomer, unassigned; diastereomer 2), the bioavailability in series [3] is < 5%. Also, the logP in [4] was -1.62. Also, the Ki on Coagulation factor X is 1000 µM; on Plasma kallikrein, 1000 µM; on Plasminogen, 572 µM; at Prothrombin it was 0.00028 µM; at Serine protease 1 it was 2.6 µM; in [1] it was > 500 µM. Moreover, the “2x APTT” value is 0.3 µM in series [6] and 0.38 µM in the series filed under Rattus norvegicus [12].
For the compound `NC1CCC(CNC(=O)[C@@H]2CCCN2C(=O)CC(c2ccccc2)c2ccccc2)CC1.O=C(O)C(F)(F)F` (some centres not stated), the AUC worked out at 3.81 µM·h in series [14] and 1.7 µM·h in series [15]. In addition, the results for the clearance in series [16] and in [17] were 10.2 mL/min/kg and 23.2 mL/min/kg, respectively. For the same compound, the bioavailability in series [18] was 58%; in series [19] it was 10%; in series [10], 10%; in series [24], 58%. In addition, the logP in series [4] stood at 0.37. Also, the values for the half-life in series [20], in series [21] and in [22] were 2.92 h, 4.47 h and 2.6 h, respectively. Further, the Ki was 980 µM at Coagulation factor X; > 1000 µM at Plasma kallikrein; 744 µM on Plasminogen; 0.002 µM at Prothrombin; 0.353 µM and 0.35 µM on Serine protease 1; > 1000 µM in [1]. The 2x APTT stood at 0.67 µM in the series filed under Homo sapiens and 0.65 µM in the series filed under Rattus norvegicus [23]. The Activity (in [7]; in the series filed under Rattus norvegicus [8]) was 7% each time. Besides, the Concentration in the series filed under Rattus norvegicus [2] amounted to 1600 nM.
Compound `NC1CCC(CNC(=O)[C@@H]2CCCN2C(=O)CC2c3ccccc3CCc3ccccc32)CC1.O=C(O)C(F)(F)F` (some centres not stated) had a bioavailability in [3] of 12%. Besides, on Prothrombin, the inhibition constant (Ki) turned out to be 0.017 µM.
In the case of `NC1CCC(CNC(=O)[C@@H]2CCCN2C(=O)CC(c2ccccc2)c2ccncc2)CC1` (single isomer, unassigned; diastereomer 1), the Ki at Prothrombin was found to be 0.029 µM; at Serine protease 1, 19 µM.
Take `NC1CCC(CNC(=O)[C@@H]2CCCN2C(=O)CC(c2ccccc2)C2CCCCC2)CC1` (single isomer, unassigned; diastereomer 1): the Ki at Prothrombin turned out to be 0.008 µM; on Serine protease 1, 1.7 µM.
The like results for `CC(CC(=O)N1CCC[C@H]1C(=O)NCC1CCC(N)CC1)(c1ccccc1)c1ccccc1` (some centres not stated) were, in that order, 0.016 µM and 17 µM.
With `NC1CCC(CNC(=O)[C@@H]2CCCN2C(=O)CC(c2ccccc2)c2cccnc2)CC1` (single isomer, unassigned; diastereomer 2), in the series filed under Rattus norvegicus [2], the Concentration was 2890 nM.
